Laboratory results reported in ChEMBL document CHEMBL2150863, “Synthesis pharmacological evaluation and docking studies of pyrimidine derivatives” (Eur J Med Chem, 2012).
≈ marks a conversion by molar mass, not a printed value.

Tests used:
Bacillus subtilis = experiment: Antibacterial activity against Bacillus subtilis MTCC 441 after 24 hrs by tube dilution method; assay type: functional; details: MTCC 441, 24 h
How it was run: (§1)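 Tube dilution in Mueller-Hinton broth at pH 7.4. Two-fold serial dilutions from 1000 to 0.97 in 10% DMSO, with a DMSO-only inoculated control. Inoculum matched visually to a McFarland standard of about 1.5 × 10⁸ cells/mL. Incubation at 37 ± 1 °C for 24 h. MIC is the lowest concentration giving no growth; duplicate determinations, averaged.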

Staphylococcus aureus = experiment: Antibacterial activity against Staphylococcus aureus MTCC 3160 after 24 hrs by tube dilution method; assay type: functional; details: MTCC 3160, 24 h; how it was run: as §1
Rattus norvegicus [1] = experiment: Antiinflammatory activity in rat assessed as inhibition of carrageenan-induced paw edema at 10 mg/kg, po administered 30 mins prior to carrageenan-challenge after 3 hrs relative to vehicle-treated control; assay type: functional
How it was run: (§2)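 Rats of 150–200 g, six per group. Oral dosing at 10 mg/kg as a suspension; controls receive 1% carboxymethylcellulose. After 30 min, 0.1 mL of 1% w/v carrageenan is injected into the left hind paw. Paw volume is measured by mercury displacement. Inhibition = (1 − Vt/Vc) × 100 from edema volumes; mean ± SEM.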

Pseudomonas aeruginosa = experiment: Antibacterial activity against Pseudomonas aeruginosa MTCC 424 after 24 hrs by tube dilution method; assay type: functional; details: MTCC 424, 24 h; how it was run: as §1
Aspergillus niger = experiment: Antifungal activity against Aspergillus niger MTCC 282 after 48 hrs by tube dilution method; assay type: functional; details: MTCC 282, 48 h
How it was run: (§3)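 Tube dilution in Sabouraud dextrose broth at pH 7.4. Two-fold serial dilutions from 1000 to 0.97 in 10% DMSO, with a solvent control. Inoculum matched visually to a McFarland standard of about 1.5 × 10⁸ cells/mL. Incubation at 25 ± 1 °C for 48 h. MIC is the tube showing no fungal growth; duplicate determinations, averaged.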

Mus musculus = experiment: Analgesic activity in mouse assessed as inhibition of acetic-acid induced writhing at 10 mg/kg administered 15 mins prior to acetic acid-challenge measured for 15 mins relative to vehicle-treated control; assay type: functional
How it was run: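 Mice, at least six per group. Test compounds given at 10 mg/kg; acetic acid solution given 15 min later. Writhing is scored as abdominal contractions, trunk twists and hind-limb extensions. Percent inhibition of pain = (1 − Vt/Vc) × 100, where Vt and Vc are mean writhing counts in the treated and control groups.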

Rattus norvegicus [2] = experiment: Antiinflammatory activity in rat assessed as inhibition of carrageenan-induced paw edema at 10 mg/kg, po administered 30 mins prior to carrageenan-challenge after 1 hr relative to vehicle-treated control; assay type: functional; how it was run: as §2
Escherichia coli = experiment: Antibacterial activity against Escherichia coli MTCC 4351 after 24 hrs by tube dilution method; assay type: functional; details: MTCC 4351, 24 h; how it was run: as §1
Rattus norvegicus [3] = experiment: Antiinflammatory activity in rat assessed as inhibition of carrageenan-induced paw edema at 10 mg/kg, po administered 30 mins prior to carrageenan-challenge after 2 hrs relative to vehicle-treated control; assay type: functional; how it was run: as §2
Rattus norvegicus [4] = experiment: Antiinflammatory activity in rat assessed as inhibition of carrageenan-induced paw edema at 10 mg/kg, po administered 30 mins prior to carrageenan-challenge after 4 hrs relative to vehicle-treated control; assay type: functional; how it was run: as §2
Candida albicans = experiment: Antifungal activity against Candida albicans MTCC 183 after 48 hrs by tube dilution method; assay type: functional; details: MTCC 183, 48 h; how it was run: as §3
Rattus norvegicus [5] = experiment: Ulcerogenic activity in Wistar albino rat assessed as ulcer index at 10 mg/kg, ip administered QD for 3 days; assay type: toxicity, organism-based; design: dose 10 mg/kg, route intraperitoneal; details: in vivo, 72 h
How it was run: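 Wistar rats of either sex, 150–200 g, six per group. Given 10 mg/kg ip once daily for 3 days; controls receive 10% v/v Tween 80. Fasted 36 h, then pylorus ligated on day 4. Killed 4 h after ligation; stomach opened along the greater curvature and ulcer index scored; mean ± SEM.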

Row | Compound | MIC (Bacillus subtilis) | MIC (Staphylococcus aureus) | inhibition in vivo at 10 mg/kg (Rattus norvegicus [1]) | MIC (Pseudomonas aeruginosa) | MIC (Aspergillus niger) | inhibition in vivo at 10 mg/kg (Mus musculus) | inhibition in vivo at 10 mg/kg (Rattus norvegicus [2]) | MIC (Escherichia coli) | inhibition in vivo at 10 mg/kg (Rattus norvegicus [3]) | inhibition in vivo at 10 mg/kg (Rattus norvegicus [4]) | MIC (Candida albicans) | UI (Rattus norvegicus [5])
1 | O=C1N=C(C2C(=O)c3ccccc3C2=O)CC(c2ccccc2)N1 (stereo not given) | 250 mg/L (≈ 785 µM) | 125 mg/L (≈ 393 µM) | 21% | 125 mg/L (≈ 393 µM) | 500 mg/L (≈ 1570 µM) | 31% | 20% | 62.5 mg/L (≈ 196 µM) | 33% | 11% | 500 mg/L (≈ 1570 µM) | 
2 | O=C1N=C(C2C(=O)c3ccccc3C2=O)CC(c2ccccc2[N+](=O)[O-])N1 (stereo not given) | 250 mg/L (≈ 688 µM) | 125 mg/L (≈ 344 µM) | 26% | 250 mg/L (≈ 688 µM) | 500 mg/L (≈ 1380 µM) | 35% | 11% | 31.2 mg/L (≈ 85.9 µM) | 30% | 32% | 500 mg/L (≈ 1380 µM) | 
3 | O=C1N=C(C2C(=O)c3ccccc3C2=O)CC(c2cccc([N+](=O)[O-])c2)N1 (stereo not given) | 250 mg/L (≈ 688 µM) | 125 mg/L (≈ 344 µM) | 21% | 250 mg/L (≈ 688 µM) | 125 mg/L (≈ 344 µM) | 36% | 27% | 250 mg/L (≈ 688 µM) | 36% | 12% | 500 mg/L (≈ 1380 µM) | 
4 | O=C1N=C(C2C(=O)c3ccccc3C2=O)CC(c2ccc([N+](=O)[O-])cc2)N1 (stereo not given) | 250 mg/L (≈ 688 µM) | 125 mg/L (≈ 344 µM) | 19% | 250 mg/L (≈ 688 µM) | 500 mg/L (≈ 1380 µM) | 38% | 16% | 500 mg/L (≈ 1380 µM) | 26% | 18% | 500 mg/L (≈ 1380 µM) | 
5 | O=C1N=C(C2C(=O)c3ccccc3C2=O)CC(c2ccc(Cl)cc2)N1 (stereo not given) | 31.2 mg/L (≈ 88.4 µM) | 125 mg/L (≈ 354 µM) | 31% | 62.5 mg/L (≈ 177 µM) | 125 mg/L (≈ 354 µM) | 44% | 15% | 125 mg/L (≈ 354 µM) | 19% | 34% | 125 mg/L (≈ 354 µM) | 1.28
6 | CN(C)c1ccc(C2CC(C3C(=O)c4ccccc4C3=O)=NC(=O)N2)cc1 (stereo not given) | 125 mg/L (≈ 346 µM) | 125 mg/L (≈ 346 µM) | 20% | 62.5 mg/L (≈ 173 µM) | 500 mg/L (≈ 1380 µM) | 52% | 15% | 125 mg/L (≈ 346 µM) | 29% | 16% | 500 mg/L (≈ 1380 µM) | 
7 | COc1ccc(C2CC(C3C(=O)c4ccccc4C3=O)=NC(=O)N2)cc1 (stereo not given) | 125 mg/L (≈ 359 µM) | 500 mg/L (≈ 1440 µM) | 22% | 250 mg/L (≈ 718 µM) | 250 mg/L (≈ 718 µM) | 31% | 22% | 250 mg/L (≈ 718 µM) | 21% | 10% | 250 mg/L (≈ 718 µM) | 
8 | O=C1N=C(C2C(=O)c3ccccc3C2=O)CC(c2ccco2)N1 (stereo not given) | 31.2 mg/L (≈ 101 µM) | 62.5 mg/L (≈ 203 µM) | 20% | 500 mg/L (≈ 1620 µM) | 62.5 mg/L (≈ 203 µM) | 25% | 18% | 31.2 mg/L (≈ 101 µM) | 25% | 7% | 62.5 mg/L (≈ 203 µM) | 
9 | O=C1N=C(C2C(=O)c3ccccc3C2=O)CC(/C=C/c2ccccc2)N1 (stereo not given) | 125 mg/L (≈ 363 µM) | 62.5 mg/L (≈ 181 µM) | 18% | 250 mg/L (≈ 726 µM) | 250 mg/L (≈ 726 µM) | 16% | 17% | 125 mg/L (≈ 363 µM) | 32% | 16% | 250 mg/L (≈ 726 µM) | 
10 | O=C1N=C(C2C(=O)c3ccccc3C2=O)CC(c2ccccc2O)N1 (stereo not given) | 250 mg/L (≈ 748 µM) | 125 mg/L (≈ 374 µM) | 19% | 125 mg/L (≈ 374 µM) | 500 mg/L (≈ 1500 µM) | 37% | 24% | 500 mg/L (≈ 1500 µM) | 22% | 16% | 250 mg/L (≈ 748 µM) | 
11 | O=C1N=C(C2C(=O)c3ccccc3C2=O)CC(c2c[nH]c3ccccc23)N1 (stereo not given) | 250 mg/L (≈ 700 µM) | 250 mg/L (≈ 700 µM) | 12% | 125 mg/L (≈ 350 µM) | 125 mg/L (≈ 350 µM) | 21% | 19% | 250 mg/L (≈ 700 µM) | 21% | 12% | 500 mg/L (≈ 1400 µM) | 
12 | COc1cc(C2CC(C3C(=O)c4ccccc4C3=O)=NC(=O)N2)ccc1O (stereo not given) | 250 mg/L (≈ 686 µM) | 125 mg/L (≈ 343 µM) | 26% | 250 mg/L (≈ 686 µM) | 125 mg/L (≈ 343 µM) | 28% | 20% | 500 mg/L (≈ 1370 µM) | 33% | 11% | 250 mg/L (≈ 686 µM) | 
13 | CC1(C)S[C@@H]2[C@H](NC(=O)[C@H](N)c3ccccc3)C(=O)N2[C@H]1C(=O)O [AMPICILLIN] | 3.9 mg/L (≈ 11.2 µM) | 3.9 mg/L (≈ 11.2 µM) |  | 3.9 mg/L (≈ 11.2 µM) |  |  |  | 3.9 mg/L (≈ 11.2 µM) |  |  |  | 
14 | OC(Cn1cncn1)(Cn1cncn1)c1ccc(F)cc1F [FLUCONAZOLE] |  |  |  |  | 7.8 mg/L (≈ 25.5 µM) |  |  |  |  |  | 7.8 mg/L (≈ 25.5 µM) | 
15 | COc1ccc2c(c1)c(CC(=O)O)c(C)n2C(=O)c1ccc(Cl)cc1 [INDOMETHACIN] |  |  | 39% |  |  | 55% | 23% |  | 48% | 34% |  | 1.7
